Source: ChEMBL document CHEMBL1154614, “Synthesis and evaluation of stable bidentate transition metal complexes of 1-(chloromethyl)-5-hydroxy-3-(5,6,7-trimethoxyindol-2-ylcarbonyl)-2,3-dihydro-1H-pyrrolo[3,2-f]quinoline (seco-6-azaCBI-TMI) as hypoxia selective cytotoxins” (J Med Chem, 2009)

How the values were obtained:
[1] = Solubility in alpha-MEM in presence of FCS; assay type: physicochemical; conditions: alpha-MEM with FCS
CHO-AA8 = assay: Cytotoxicity against hamster AA8 cells after 4 hrs under aerobic conditions; assay type: cell-based; conditions: Cricetulus griseus, CHO-AA8, 4 h
In short: (§1)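 Attached log-phase cells exposed to compound for 4 h under aerobic conditions; compounds formulated in DMSO, final DMSO <1%. IC50 = concentration giving 50% inhibition of cell proliferation. Mean ± SEM of >2 determinations.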

UV4 = assay: Cytotoxicity against hamster UV4 cells after 4 hrs under aerobic conditions; assay type: cell-based; conditions: Cricetulus griseus, UV4, 4 h; in short: as §1
[2] = Cytotoxicity against mouse EMT6V cells after 4 hrs under aerobic conditions; assay type: functional, cell-based; in short: as §1
SK-OV-3 [3] = assay: Cytotoxicity against human SKOV3 cells after 4 hrs under aerobic conditions; assay type: functional, cell-based; conditions: SK-OV-3, 4 h; in short: as §1
SK-OV-3 [4] = assay: Hypoxic cytotoxicity ratio, ratio of IC50 for human SKOV3 cells under aerobic condition to IC50 for human SKOV3 cells after 4 hrs under hypoxic condition; assay type: functional
In short: (§2)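 Attached log-phase cells given 4 h compound exposure in parallel under oxic and hypoxic conditions; compounds in DMSO, final DMSO <1%. IC50 for inhibition of cell proliferation. Ratio = aerobic IC50/hypoxic IC50, calculated within each experiment.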

A549 [5] = assay: Cytotoxicity against human A549 cells after 4 hrs under aerobic conditions; assay type: functional, cell-based; conditions: A549, 4 h; in short: as §1
A549 [6] = assay: Hypoxic cytotoxicity ratio, ratio of IC50 for human A549 cells under aerobic condition to IC50 for human A549 cells after 4 hrs under hypoxic condition; assay type: functional; in short: as §2

SMILES	solubility [1]	IC50 (CHO-AA8)	IC50 (UV4)	IC50 [2]	IC50 (SK-OV-3 [3])	Ratio IC50 (SK-OV-3 [4])	IC50 (A549 [5])	Ratio IC50 (A549 [6])
CN(C)CCOc1ccc2[nH]c(C(=O)N3CC(CCl)c4c3cc(O)c3ncccc43)cc2c1 (stereo not given)	32 µM	4400 pM	1700 pM	740 pM	6900 pM	0.56	1300 pM	1.11
COc1ccc(/C=C/C(=O)N2CC(CCl)c3c2cc(O)c2ncccc32)cc1 (stereo not given)	40 µM	–	–	–	290 pM	–	90 pM	–
COc1ccc(/C=C/C(=O)N2CC(CCl)c3c2cc(O)c2ncccc32)cc1O (stereo not given)	110 µM	–	–	–	170 pM	–	180 pM	–
COc1cc2cc(C(=O)N3C[C@@H](CCl)c4c3cc(O)c3ncccc43)[nH]c2c(OC)c1OC	–	70 pM	40 pM	30 pM	110 pM	–	40 pM	–
CN(C)CCOc1ccc(/C=C/C(=O)N2CC(CCl)c3c2cc(O)c2ncccc32)cc1 (stereo not given)	860 µM	2600 pM	730 pM	580 pM	1900 pM	0.65	920 pM	0.86
COc1ccc2[nH]c(C(=O)N3CC(CCl)c4c3cc(O)c3ncccc43)cc2c1 (stereo not given)	110 µM	–	–	–	270 pM	0.91	80 pM	1.51
COc1cc2cc(C(=O)N3C[C@H](CCl)c4c3cc(O)c3ncccc43)[nH]c2c(OC)c1OC	–	22000 pM	4600 pM	7300 pM	8500 pM	–	8800 pM	–
COc1cc2cc(C(=O)N3CC(CCl)c4c3cc(O)c3ncccc43)[nH]c2c(OC)c1OC (racemic)	30 µM	140 pM	70 pM	50 pM	260 pM	0.69	60 pM	0.76
